Laboratory results published in PMC5700443 (Journal of Cachexia, Sarcopenia and Muscle, 2017).

Columns and labels:
[1] = system: C57BL/6 mice with MCT-induced cardiac cachexia; assay type: in vivo; details: MCT 600 mg/kg weekly, 6 weeks
[2] = system: diaphragm muscle of MCT-treated C57BL/6 mice; test: In vitro contractile function of diaphragm muscle bundles from treated mice; assay type: in vivo; details: MCT 600 mg/kg weekly, 6 weeks, vs sham
Summary of the method: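 C57BL/6 mice (8 weeks) got MCT or saline s.c.; compound was given at 0.1% w/w in chow from 1 week before MCT. Diaphragm bundles at optimal length in buffer pH ~7.4 (95% O2–5% CO2, ~22°C) were equilibrated 15 min, then force–frequency tested (1–300 Hz) plus isotonic loads. Specific force N/cm2 (density 1.06), velocity Lo/s, power = velocity × force; n = 16/group.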

[3] = system: MuRF1 mRNA expression in C2C12 myotubes; test: MuRF1 mRNA expression in dexamethasone-treated myotubes; assay type: cell-based, Murine; details: DEX 10 μmol/L, 24 h
Summary of the method: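 Differentiated C2C12 myotubes (2% horse serum) were pre-treated for 2 h with test compound (0.1–10 μmol/L, DMSO) or DMSO alone before dexamethasone. Total RNA was reverse-transcribed with random hexamers. Quantitative RT-PCR used a LightCycler with FRET detection. MuRF1 was normalised to hypoxanthine phosphoribosyltransferase mRNA (60°C annealing). Mean ± SEM; one-way ANOVA, Bonferroni.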

Structure (SMILES)	body weight loss ([1]; normal chow (sham gained 7.9 ± 0.8%)) [%]	lower TA fibre CSA ([1]; vs sham)	reduction in TA muscle weight ([1]; vs sham)	effect on isometric forces [2]	reduction of peak power [2]	reduction of peak shortening velocity [2]	increase in MuRF1 mRNA expression relative to untreated cells [3]
C[C@H]1C(=O)O[C@@H]2CCN3CC=C(COC(=O)[C@](C)(O)[C@]1(C)O)[C@H]23 [MCT, monocrotaline]	0.7 ± 0.6	~ 20%	~ 10%	no significant effects	~ 20%	~ 20%	–
C[C@@H]1C[C@H]2[C@@H]3CCC4=CC(=O)C=C[C@]4(C)[C@@]3(F)[C@@H](O)C[C@]2(C)[C@@]1(O)C(=O)CO [Dexamethasone, dexamethasone]	–	–	–	–	–	–	approximately 2 fold
